# Compound activity deposited in PubChem by several laboratories.
# A selection: hits, their analogues and other compounds. The true share with any hit is near 3.7%.
# Dynein transport – inhibitors of GR-EGFP nuclear translocation, primary screen, dynein cargo transport inhibitor project, imaging, high-content, 3617.4 mouse cells. 220,000 tested, 0.47% active. z-score, hits read low. test concentration mostly 20 µM; stimulated with dexamethasone, 1 µM; hits give low values;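 active = plate z-score of nuclear minus cytoplasmic receptor signal below a set negative limit, without overly bright fluorescence or cell loss, cut at about -3.5 in these data, passing the limit was not always enough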;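 note: z-score of nuclear minus cytoplasmic ring GR-EGFP intensity difference per well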
#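 Buffer or medium: tet-free, stripped-serum medium; Also added: dexamethasone, 1.0 µM final; Technique: high-content fluorescence imaging after fixation; Times: 48 h induction, 1 h compound, 30 min dex at 37 °C; Read-out: per-cell GR-EGFP intensity, nucleus versus surrounding cytoplasmic ring, well-averaged.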
# UPR XBP1 act – activators of adaptive XBP1 UPR arm, primary screen, cell-based, CHO-XBP1 luciferase reporter, luminescence, uHTS | 330,000 tested, 0.33% active | IRE1-XBP1 UPR activation; percent of tunicamycin response, DMSO as zero | activation, % at 20 µM;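 active = versus positive control, 20 µM dose yields 30% or more activation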;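 note: 100% = tunicamycin at 10 µg/mL and 0% = DMSO only wells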
#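 Material: CHO-XBP1 cells stably carrying IRE1-XBP1-driven luciferase reporter | Medium: F12 with 10% serum | Compound dosing: 20 µM single concentration, DMSO 1% | Incubation: Overnight seeding at 37 °C, 6 h compound treatment at 37 °C | Detection: Steady-Glo luminescence read | Read-out basis: % activation of reporter signal versus tunicamycin and DMSO controls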
# MDM2 E3 inh – MDM2-luciferase reporter signal enhancers, primary screen, MDM2 E3 ligase inhibitor project, cell-based, luminescence, 1536-well; E3 ubiquitin-protein ligase Mdm2 (Homo sapiens), Q00987; cell-based MDM2 ubiquitination luciferase reporter, 2 h; 0 = plate control, 100 = twice control, blank-subtracted; signal enhancement, % at 5 µM; 210,000 tested, 0.11% active;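 active = signal enhancement of 30% or more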;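 note: luminescence tracks abundance of the self-degrading MDM2-luciferase fusion protein; higher signal means inhibition of MDM2 E3 ligase activity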
# Target sequence (Q00987 whole entry, looked up, the tested form may be a part): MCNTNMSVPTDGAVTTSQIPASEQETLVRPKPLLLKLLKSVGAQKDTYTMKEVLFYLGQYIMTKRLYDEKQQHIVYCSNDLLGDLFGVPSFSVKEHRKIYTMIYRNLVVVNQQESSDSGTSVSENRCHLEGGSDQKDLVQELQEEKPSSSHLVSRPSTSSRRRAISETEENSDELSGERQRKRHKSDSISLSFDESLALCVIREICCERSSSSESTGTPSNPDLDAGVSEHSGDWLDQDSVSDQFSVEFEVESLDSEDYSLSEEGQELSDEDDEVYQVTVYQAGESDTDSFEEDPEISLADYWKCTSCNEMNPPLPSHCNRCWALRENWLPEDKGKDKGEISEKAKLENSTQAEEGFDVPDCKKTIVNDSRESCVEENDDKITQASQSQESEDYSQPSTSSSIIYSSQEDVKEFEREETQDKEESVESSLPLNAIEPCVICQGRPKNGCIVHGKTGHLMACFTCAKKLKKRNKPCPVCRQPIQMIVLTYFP
#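 Buffer or medium: Cells held in DMEM | Assay system: Stable mammalian line carrying autodegrading MDM2–luciferase fusion reporter | Quantity: 2000 cells/well | Times: 4 h settle plus 2 h compound, 37 °C | Doses: One concentration, 5 µM, with 0.2% DMSO | Technique: Luminescence with SteadyLite reagent, 15 min at room temperature | Benchmarks: Plate controls and plate blanks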
# B2AR ag – beta2AR agonists driving receptor internalization, primary screen, cell-based, FAP fluorogen, flow cytometry; 340,000 tested, 0.43% active; response, % (concentration not given with the values); Beta-2 adrenergic receptor (Homo sapiens), P07550; Am2.2-beta2AR cells; AID 504454, 2011;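 active = response above a set limit, near 3 SD of response in nonfluorescent compounds, cut at about 42% in these data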
# Mdm2 MdmX PPI – inhibitors of human Mdm2-MdmX association, primary screen, cell-based, luminescence, split luciferase, SaOS-2, uHTS; inhibition, % at 8 µM; Protein Mdm4 (Homo sapiens) + E3 ubiquitin-protein ligase Mdm2 (Homo sapiens), …; 330,000 tested, 3% active; SaOS-2 split-luciferase Mdm2/MdmX complementation;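 active = inhibition of at least 50% at 8 µM in the primary screen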
# CHOP UPR activ – activators of apoptotic CHOP UPR arm, primary screen, cell-based, CHO-CHOP luciferase reporter, luminescence, uHTS; activation, % at 10 µM; UPR activation; percent of tunicamycin response over DMSO baseline; 330,000 tested, 0.34% active;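 active = at 10 µM dose, activation of 40% or more, normalized to positive control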;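 note: 100% = tunicamycin at 10 µg/mL and 0% = DMSO alone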
#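 Evaluation: % reporter activation, DMSO baseline versus tunicamycin full activation; System: CHO-CHOP luciferase reporter cell line; Input: 500 cells/well; Incubation: 6 h compound treatment, 37 °C; Measured by: Steady-Glo luciferase luminescence; Dosing: one dose, 10 µM in 0.5% DMSO; Buffer or medium: F12 medium, 10% FBS; Benchmarks: positive tunicamycin 10 µg/mL, negative DMSO alone.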
# Mdm2 MdmX conf – Mdm2-MdmX complex disruptors, retested hits, confirmation, luminescence, single concentration; AID 489028, 2010; inhibition, % at 8 µM; 10,000 tested, 55% active; shares compounds with Mdm2 MdmX PPI; Mdm2-MdmX binding, luminescent assay; in the data active = inhibition above about 40%
# FLuc counter – full-length luciferase signal inhibition, confirmation, counter-screen for Mdm2/MdmX interaction inhibitor project, cell-based, single concentration, SaOS-2; inhibition, % at 8 µM; 6,200 tested, 77% active; AID 504607, 2011; SaOS-2 full-length luciferase counterscreen, luminescence; shares compounds with Mdm2 MdmX PPI;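 active = mean inhibition at 8 µM reaching about 37%, which flags the compound as non-specific, limit read from the data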;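 note: p53-null SaOS-2 cells with luciferase driven by a doxycycline-inducible promoter; compound on cells about two nights before reading with doxycycline added after day one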
# Starred values were filed as active, the others as inactive; . = no result shown.
SMILES,Dynein transport,UPR XBP1 act,MDM2 E3 inh,B2AR ag,Mdm2 MdmX PPI,CHOP UPR activ,Mdm2 MdmX conf,FLuc counter
CC(O)C(NS(=O)(=O)c1ccc2ccccc2c1)C(=O)OCC(=O)Nc1ccccc1OC(F)F (stereo unspecified),.,.,.,21.0,.,.,.,.
COc1ccccc1C(=O)NCC(=O)NCc1cc(=O)n(C)c(=O)n1C,.,-1.1,.,2.4,-19.4,1.8,.,.
CCN(C(=O)CSc1nc2n[nH]c(C)c2c(=N)n1-c1ccc(Cl)c(C)c1)c1cccc(C)c1,.,-0.4,.,23.1,76.1*,4.8,20.9,.
C/C(=N\NS(=O)(=O)c1cccc([N+](=O)[O-])c1)c1cccnc1,-0.651,0.5,-15.2,2.9,12.1,-2.6,.,.
O=C(NCCN1CCOCC1)c1ccc(/C=C2\Sc3ccccc3N(Cc3ccccc3F)C2=O)cc1,.,7.4,.,19.9,59.8*,1.0,8.8,.
COc1ccc(C)cc1NS(=O)(=O)c1ccc2c(c1)N(C)CCO2,.,-0.6,.,-1.5,13.2,0.3,.,.
COc1cc(/C=N/NC(=O)c2cc(-c3cccn3C)n[nH]2)cc(OC)c1OC,0.282,6.3,-18.5,-6.3,-49.6,0.9,.,.
Cc1cc(OCC(=O)Nc2ccc(CN3CCOCC3)cc2)c2c(C)c(C)c(=O)oc2c1,.,-5.8,.,1.0,57.6*,-0.2,23.7,.
COc1cc(OC)cc(C(=O)NC(=S)Nc2nc(-c3cc4ccccc4o3)cs2)c1,-0.406,21.6,.,-1.3,64.8*,2.4,0.3,.
CC(C)CC(=O)Nc1ccc2c3c(cccc13)CC2,-0.788,-0.4,-10.6,9.0,23.5,-0.3,.,.
Cc1ccc(NC(=O)c2ncn(CC(=O)NCC(C)c3ccccc3)n2)cc1C (stereo unspecified),.,2.6,.,0.0,24.4,-0.1,.,.
NC(N)=N/N=C/c1ccc(OS(=O)(=O)c2ccccc2)cc1,0.258,-0.7,-27.9,13.9,57.2*,-0.5,36.0,81.8*
Cc1ccc(NC(=O)C2CCN(S(=O)(=O)c3ccc4c(c3)NC(=O)C(C)S4)CC2)cc1Cl (stereo unspecified),.,0.3,.,-0.4,61.1*,3.8,9.1,.
COCCCNC(=O)c1ccc(Cn2c(=O)c3ccccc3n(Cc3ccccc3C#N)c2=O)cc1,0.18,1.6,-3.2,0.0,53.2*,-1.3,19.2,.
COc1cc(CNCCc2ccccc2)cc(Cl)c1OCc1ccccc1,-0.587,9.4,-36.0,27.9,77.9*,0.5,37.9,.
O=[N+]([O-])c1ccc(-c2c(O)c3ccccc3c3nc4ccccc4nc23)cc1,-0.5,-0.1,-11.6,1.6,65.2*,-1.7,11.7,.
Cc1cccn2c(=O)c3cc(C(=O)NCCc4ccccc4)c(=N)n(CC4CCCO4)c3nc12 (stereo unspecified),.,1.8,.,-12.5,71.5*,1.2,36.6,.
O=C(NNC(=S)NC(=O)c1cccnc1)c1ccc(Cl)cc1,2.6,1.7,-3.8,2.6,11.0,0.7,.,.
Cc1nc(C)n(C(Oc2ccc(Cl)cc2Cl)C(=O)C(C)(C)C)n1 (stereo unspecified),.,-2.2,.,1.1,13.7,-1.3,.,.
COc1ccc(NC(=O)CNc2ccc(C#N)cc2)cc1,1.38,2.6,-21.1,1.1,5.1,-0.5,.,.
Cc1onc(-c2c(Cl)cccc2Cl)c1C(N)=S,-0.221,-1.2,0.6,0.4,24.4,-0.8,.,.
